Reference: ChEMBL document CHEMBL1141396, “Synthesis and mixed lineage kinase activity of pyrrolocarbazole and isoindolone analogs of (+)K-252a” (J Med Chem, 2007)
Values belong to the compound of their own block, whether it stands above or below them. Activity calls are given as the source filed them. The calls are words filed in the database; no cut-off is given here.

Experiments:
[1] = biological target: T1, Mitogen-activated protein kinase kinase kinase 9 (Homo sapiens, UniProt P80192); test: Inhibition of GST-MLK1 expressed in baculovirus
[2] = biological target: Mitogen-activated protein kinase kinase kinase 11 (Homo sapiens, UniProt Q16584); test: Inhibition of GST-MLK3 expressed in baculovirus
[3] = biological target: Mitogen-activated protein kinase kinase kinase 10 (Homo sapiens, UniProt Q02779); test: Inhibition of GST-MLK2
Mitogen-activated protein kinase kinase kinase 10, sequence (Q02779 whole entry): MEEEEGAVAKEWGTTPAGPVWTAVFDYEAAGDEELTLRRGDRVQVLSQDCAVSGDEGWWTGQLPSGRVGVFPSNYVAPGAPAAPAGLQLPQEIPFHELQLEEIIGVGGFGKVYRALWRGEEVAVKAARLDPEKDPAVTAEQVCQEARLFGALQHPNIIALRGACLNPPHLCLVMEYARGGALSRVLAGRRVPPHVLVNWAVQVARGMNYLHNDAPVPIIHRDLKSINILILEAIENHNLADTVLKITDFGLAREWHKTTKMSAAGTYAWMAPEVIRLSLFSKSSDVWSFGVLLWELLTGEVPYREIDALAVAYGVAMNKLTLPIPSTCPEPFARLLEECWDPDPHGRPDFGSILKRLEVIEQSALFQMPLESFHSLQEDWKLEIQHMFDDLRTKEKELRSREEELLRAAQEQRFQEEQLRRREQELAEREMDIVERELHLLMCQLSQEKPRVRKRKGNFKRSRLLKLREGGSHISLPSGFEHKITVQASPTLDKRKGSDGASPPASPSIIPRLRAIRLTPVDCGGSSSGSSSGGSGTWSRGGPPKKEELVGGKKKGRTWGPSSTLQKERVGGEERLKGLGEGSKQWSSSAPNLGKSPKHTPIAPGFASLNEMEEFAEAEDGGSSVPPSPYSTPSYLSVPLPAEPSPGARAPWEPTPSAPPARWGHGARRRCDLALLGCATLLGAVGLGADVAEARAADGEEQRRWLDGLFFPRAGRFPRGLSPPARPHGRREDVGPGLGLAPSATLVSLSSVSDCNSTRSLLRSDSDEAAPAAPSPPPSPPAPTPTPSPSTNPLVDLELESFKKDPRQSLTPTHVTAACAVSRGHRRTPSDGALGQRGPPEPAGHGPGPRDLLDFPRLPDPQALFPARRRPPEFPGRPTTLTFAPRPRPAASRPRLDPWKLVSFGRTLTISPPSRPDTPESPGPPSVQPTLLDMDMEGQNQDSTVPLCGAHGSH

Protein kinase C (PKC) = test: Inhibition of PKC; format: protein assay, Homo sapiens
[4] = biological target: High affinity nerve growth factor receptor (Homo sapiens, UniProt P04629); test: Inhibition of TrkA
[5] = biological target: Vascular endothelial growth factor receptor 2 (Homo sapiens, UniProt P35968); test: Inhibition of VEGFR2
[6] = biological target: T1, Mitogen-activated protein kinase kinase kinase 9; test: Inhibition of MKK4 phosphorylation in MLK1 transfected CHO cells at 1 uM after 1 hr; format: functional, cell-based
How it was run: (§1)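 CHO cells transfected with MLK1 plus dominant-negative MKK4 cDNA. Compound exposure 1 h, tested up to 1 µM. Phospho-MKK4 read by ELISA.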
Target sequence in this assay (P80192 whole entry): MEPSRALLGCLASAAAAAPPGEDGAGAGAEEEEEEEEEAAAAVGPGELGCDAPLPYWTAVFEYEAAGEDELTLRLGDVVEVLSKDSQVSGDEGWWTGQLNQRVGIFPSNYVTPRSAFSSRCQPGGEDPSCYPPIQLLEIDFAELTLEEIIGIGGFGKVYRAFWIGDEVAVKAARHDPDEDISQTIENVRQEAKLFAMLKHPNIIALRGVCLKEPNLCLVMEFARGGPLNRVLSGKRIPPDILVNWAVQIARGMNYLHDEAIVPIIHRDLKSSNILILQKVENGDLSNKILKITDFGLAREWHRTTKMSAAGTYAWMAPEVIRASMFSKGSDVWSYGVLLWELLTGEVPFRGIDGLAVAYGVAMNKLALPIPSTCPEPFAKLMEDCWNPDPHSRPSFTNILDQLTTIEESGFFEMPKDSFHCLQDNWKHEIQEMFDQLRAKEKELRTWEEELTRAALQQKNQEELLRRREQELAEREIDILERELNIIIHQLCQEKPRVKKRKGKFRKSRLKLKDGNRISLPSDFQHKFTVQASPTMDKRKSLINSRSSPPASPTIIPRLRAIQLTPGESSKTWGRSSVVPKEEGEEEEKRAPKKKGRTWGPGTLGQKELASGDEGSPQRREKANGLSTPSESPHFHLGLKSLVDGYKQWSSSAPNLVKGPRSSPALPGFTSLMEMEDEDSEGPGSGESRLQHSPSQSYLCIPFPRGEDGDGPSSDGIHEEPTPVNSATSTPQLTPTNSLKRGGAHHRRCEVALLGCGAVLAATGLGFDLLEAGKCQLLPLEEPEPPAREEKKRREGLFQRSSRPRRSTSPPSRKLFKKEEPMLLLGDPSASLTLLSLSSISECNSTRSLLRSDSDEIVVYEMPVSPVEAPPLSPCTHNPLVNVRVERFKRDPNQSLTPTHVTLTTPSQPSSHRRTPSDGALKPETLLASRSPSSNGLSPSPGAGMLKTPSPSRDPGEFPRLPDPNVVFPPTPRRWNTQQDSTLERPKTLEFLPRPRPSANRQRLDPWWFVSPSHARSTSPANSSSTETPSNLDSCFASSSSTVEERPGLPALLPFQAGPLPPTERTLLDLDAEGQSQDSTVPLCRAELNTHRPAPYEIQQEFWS

[7] = biological target: T2, Choline O-acetyltransferase (Rattus norvegicus) (UniProt P32738); test: Enhancement of choline acetyltransferase activity in embryonic rat spinal cord at 300 nM
T2 sequence (whole entry): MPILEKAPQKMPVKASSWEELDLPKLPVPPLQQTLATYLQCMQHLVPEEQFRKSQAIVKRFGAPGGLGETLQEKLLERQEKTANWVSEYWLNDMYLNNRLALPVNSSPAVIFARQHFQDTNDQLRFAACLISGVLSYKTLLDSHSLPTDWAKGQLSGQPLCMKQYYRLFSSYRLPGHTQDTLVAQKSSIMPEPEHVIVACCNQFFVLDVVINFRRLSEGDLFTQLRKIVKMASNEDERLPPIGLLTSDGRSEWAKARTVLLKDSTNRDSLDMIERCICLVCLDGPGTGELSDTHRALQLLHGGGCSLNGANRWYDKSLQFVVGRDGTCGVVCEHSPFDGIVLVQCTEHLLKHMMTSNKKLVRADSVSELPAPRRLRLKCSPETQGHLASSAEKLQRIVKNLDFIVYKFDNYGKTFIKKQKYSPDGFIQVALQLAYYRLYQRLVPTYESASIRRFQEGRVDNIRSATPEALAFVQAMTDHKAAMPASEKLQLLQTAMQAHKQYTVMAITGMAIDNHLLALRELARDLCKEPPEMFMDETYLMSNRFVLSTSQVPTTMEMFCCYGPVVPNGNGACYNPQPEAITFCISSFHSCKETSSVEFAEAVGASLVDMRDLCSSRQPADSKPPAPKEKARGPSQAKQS
How it was run: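 Embryonic rat spinal cord cultures; compounds at 300 nM, ChAT activity measured after 2 days in culture, expressed as percent of basal (100%). K-252a run as internal control. Mean ± standard deviation of three independent experiments.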

[8] = biological target: Platelet-derived growth factor receptor beta (Homo sapiens) (UniProt P09619); test: Inhibition of PDGFRbeta at 1 uM
[9] = biological target: Epidermal growth factor receptor (Homo sapiens) (UniProt P00533); test: Inhibition of EGFR at 1 uM
Epidermal growth factor receptor (Homo sapiens), sequence (P00533 whole entry): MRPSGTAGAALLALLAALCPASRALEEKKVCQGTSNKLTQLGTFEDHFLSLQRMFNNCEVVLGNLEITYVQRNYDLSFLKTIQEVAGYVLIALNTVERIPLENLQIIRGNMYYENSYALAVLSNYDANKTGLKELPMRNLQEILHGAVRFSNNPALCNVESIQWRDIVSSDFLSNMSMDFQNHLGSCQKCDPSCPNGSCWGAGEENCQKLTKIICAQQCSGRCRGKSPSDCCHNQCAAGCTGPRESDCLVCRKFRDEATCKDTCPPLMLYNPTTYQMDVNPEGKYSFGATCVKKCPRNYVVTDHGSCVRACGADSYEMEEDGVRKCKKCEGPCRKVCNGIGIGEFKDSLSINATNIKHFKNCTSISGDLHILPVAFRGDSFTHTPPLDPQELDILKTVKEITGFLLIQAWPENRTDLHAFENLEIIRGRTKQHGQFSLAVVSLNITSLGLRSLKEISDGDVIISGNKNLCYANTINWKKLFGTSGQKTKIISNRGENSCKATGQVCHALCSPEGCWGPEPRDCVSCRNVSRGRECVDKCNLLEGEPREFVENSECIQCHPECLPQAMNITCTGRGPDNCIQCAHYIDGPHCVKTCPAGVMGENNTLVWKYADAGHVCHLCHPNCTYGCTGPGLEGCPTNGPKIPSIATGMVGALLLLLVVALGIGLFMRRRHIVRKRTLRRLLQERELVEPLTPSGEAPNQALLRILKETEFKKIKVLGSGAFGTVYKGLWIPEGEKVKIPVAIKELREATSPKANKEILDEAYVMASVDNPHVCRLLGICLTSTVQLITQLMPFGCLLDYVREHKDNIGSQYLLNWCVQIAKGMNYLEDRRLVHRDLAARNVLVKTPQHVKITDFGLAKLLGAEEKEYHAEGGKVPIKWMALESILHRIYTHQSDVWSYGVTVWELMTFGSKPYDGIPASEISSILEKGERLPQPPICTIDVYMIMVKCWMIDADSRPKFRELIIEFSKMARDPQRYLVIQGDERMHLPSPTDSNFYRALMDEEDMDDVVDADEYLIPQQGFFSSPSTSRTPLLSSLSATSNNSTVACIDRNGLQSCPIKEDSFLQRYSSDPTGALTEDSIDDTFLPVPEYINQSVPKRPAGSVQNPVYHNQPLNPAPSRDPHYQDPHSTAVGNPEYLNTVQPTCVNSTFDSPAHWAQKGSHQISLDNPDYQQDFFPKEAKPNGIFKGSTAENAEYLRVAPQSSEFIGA

[10] = biological target: Fibroblast growth factor receptor 1 (Homo sapiens) (UniProt P11362); test: Inhibition of FGFR1 at 1 uM
[11] = biological target: Cyclin-dependent kinase 1 (Homo sapiens) (UniProt P06493); test: Inhibition of CDK1 at 1 uM
[12] = biological target: Cyclin-dependent kinase 2 (Homo sapiens) (UniProt P24941); test: Inhibition of CDK2 at 1 uM
[13] = biological target: Mitogen-activated protein kinase 14 (Homo sapiens) (UniProt Q16539); test: Inhibition of p38-alpha at 1 uM
Mitogen-activated protein kinase 14 (Homo sapiens), sequence (Q16539 whole entry): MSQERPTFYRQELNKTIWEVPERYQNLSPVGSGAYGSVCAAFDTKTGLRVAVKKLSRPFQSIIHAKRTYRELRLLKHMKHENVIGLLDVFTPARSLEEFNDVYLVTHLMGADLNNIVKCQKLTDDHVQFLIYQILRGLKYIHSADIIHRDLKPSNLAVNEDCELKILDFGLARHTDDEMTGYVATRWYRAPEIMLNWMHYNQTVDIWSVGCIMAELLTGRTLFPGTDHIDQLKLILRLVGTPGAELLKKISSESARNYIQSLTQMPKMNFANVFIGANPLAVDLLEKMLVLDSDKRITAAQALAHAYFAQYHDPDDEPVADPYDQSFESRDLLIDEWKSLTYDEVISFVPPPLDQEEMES

[14] = biological target: Angiopoietin-1 receptor (Homo sapiens) (UniProt Q02763); test: Inhibition of TIE2 at 1 uM
[15] = biological target: Mitogen-activated protein kinase 8 (Homo sapiens) (UniProt P45983); test: Inhibition of JNK1 at 1 uM
[16] = biological target: Insulin receptor (Homo sapiens) (UniProt P06213); test: Inhibition of IRKbeta at 1 uM
Insulin receptor (Homo sapiens), sequence (P06213 28-758 limits assumed): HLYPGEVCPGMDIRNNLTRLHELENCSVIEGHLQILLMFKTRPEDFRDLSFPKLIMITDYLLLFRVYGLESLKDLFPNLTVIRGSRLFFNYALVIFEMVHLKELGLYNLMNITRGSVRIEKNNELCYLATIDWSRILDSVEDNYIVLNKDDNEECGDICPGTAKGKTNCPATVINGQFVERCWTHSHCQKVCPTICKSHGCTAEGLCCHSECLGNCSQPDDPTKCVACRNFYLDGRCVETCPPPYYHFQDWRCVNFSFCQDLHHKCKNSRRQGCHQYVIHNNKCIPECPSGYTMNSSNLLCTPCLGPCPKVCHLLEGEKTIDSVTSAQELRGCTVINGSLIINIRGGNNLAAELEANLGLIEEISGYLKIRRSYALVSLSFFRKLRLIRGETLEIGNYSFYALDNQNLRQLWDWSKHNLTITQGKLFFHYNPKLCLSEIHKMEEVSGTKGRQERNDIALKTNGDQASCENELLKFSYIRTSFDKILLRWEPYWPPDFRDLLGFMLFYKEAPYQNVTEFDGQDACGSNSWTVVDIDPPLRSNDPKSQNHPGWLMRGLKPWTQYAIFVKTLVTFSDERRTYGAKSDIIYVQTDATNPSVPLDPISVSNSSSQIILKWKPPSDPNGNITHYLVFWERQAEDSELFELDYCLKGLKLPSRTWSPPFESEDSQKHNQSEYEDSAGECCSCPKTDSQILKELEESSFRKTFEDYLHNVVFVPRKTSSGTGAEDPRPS
Insulin receptor (Homo sapiens), sequence (P06213 763-1382 limits assumed): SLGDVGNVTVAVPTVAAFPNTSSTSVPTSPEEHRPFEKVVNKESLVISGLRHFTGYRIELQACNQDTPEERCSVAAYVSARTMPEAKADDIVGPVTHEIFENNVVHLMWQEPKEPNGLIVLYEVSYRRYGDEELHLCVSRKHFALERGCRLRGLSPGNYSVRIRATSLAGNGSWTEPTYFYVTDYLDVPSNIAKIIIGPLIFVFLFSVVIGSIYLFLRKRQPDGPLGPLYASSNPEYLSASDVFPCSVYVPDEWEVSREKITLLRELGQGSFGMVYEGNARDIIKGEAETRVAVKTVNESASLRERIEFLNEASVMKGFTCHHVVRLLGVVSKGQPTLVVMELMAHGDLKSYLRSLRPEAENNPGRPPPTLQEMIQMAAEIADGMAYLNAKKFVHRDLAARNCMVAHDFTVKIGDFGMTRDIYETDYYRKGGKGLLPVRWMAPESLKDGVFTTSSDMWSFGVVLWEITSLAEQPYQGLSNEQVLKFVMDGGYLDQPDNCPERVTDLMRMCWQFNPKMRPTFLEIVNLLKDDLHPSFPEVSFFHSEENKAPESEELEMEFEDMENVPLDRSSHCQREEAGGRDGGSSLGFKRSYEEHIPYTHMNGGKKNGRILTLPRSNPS

[17] = biological target: T1, Mitogen-activated protein kinase kinase kinase 9; test: Inhibition of MKK4 phosphorylation in MLK1 transfected CHO cells after 1 hr; format: functional, cell-based; how it was run: as §1
Target sequence in this assay (P80192 whole entry): as the sequence (P80192 whole entry) above

Compound: O=C1NCc2c1c1c3ccccc3sc1c1[nH]c3ccccc3c21
IC50 [1]: 111 nM
IC50 [2]: 26 nM
IC50 [3]: 2090 nM
IC50 (Protein kinase C (PKC)): > 1000 nM
IC50 [4]: 88 nM
IC50 [5]: > 300 nM
Inhibition [6]: 3%
Activity [7]: 138%
inhibition [8]: < 30%
inhibition [9]: < 30%
inhibition [10]: < 30%
inhibition [11]: < 30%
inhibition [12]: < 30%
inhibition [13]: < 30%
inhibition [14]: < 30%
inhibition [15]: < 30%
inhibition [16]: < 30%

Compound: O=C1NCc2c1c1c3ccccc3[nH]c1c1[nH]c3ccccc3c21 [STAUROSPORINONE]
IC50 [1]: 138 nM
IC50 [2]: 49 nM

Compound: O=C1NCc2c1c1c3ccccc3oc1c1[nH]c3ccccc3c21
IC50 [1]: > 10000 nM
IC50 [2]: 1110 nM
Activity [7]: inactive

Compound: O=C1NC(=O)c2c1c1c3ccccc3[nH]c1c1oc3ccccc3c21
IC50 [1]: > 300 nM
IC50 [2]: > 300 nM
Activity [7]: inactive

Compound: O=C1NC(=O)c2c1c1c(c3sc4ccccc4c23)Cc2ccccc2-1
IC50 [1]: > 300 nM
IC50 [2]: > 300 nM

Compound: O=C1NC(=O)c2c1c1c3ccccc3sc1c1sc3ccccc3c21
IC50 [1]: > 300 nM
IC50 [2]: > 300 nM

Compound: O=C1NCc2c1c1c3ccccc3[nH]c1c1sc3ccccc3c21
IC50 [1]: 1800 nM
IC50 [2]: 171 nM

Compound: O=C1NC(=O)c2c1c1c(c3[nH]c4ccccc4c23)CCc2ccccc2-1
IC50 [1]: 22 nM
IC50 [2]: 12 nM
IC50 [3]: 339 nM
IC50 (Protein kinase C (PKC)): 83 nM
IC50 [4]: > 1000 nM
IC50 [5]: > 300 nM
Activity [7]: 178%
inhibition [8]: < 30%
inhibition [9]: < 30%
inhibition [10]: < 30%
inhibition [11]: < 30%
inhibition [12]: < 30%
inhibition [13]: < 30%
inhibition [14]: < 30%
inhibition [15]: < 30%
inhibition [16]: < 30%
IC50 [17]: 90 nM

Compound: O=C1NCc2c1c1c3ccccc3[nH]c1c1oc3ccccc3c21
IC50 [1]: 308 nM
IC50 [2]: 270 nM
Activity [7]: inactive

Compound: O=C1NCc2c1c1c(c3c2-c2ccccc2C3)Cc2ccccc2-1
IC50 [1]: 1410 nM
IC50 [2]: 277 nM

Compound: COC(=O)[C@]1(O)C[C@@H]2O[C@@]1(C)n1c3ccccc3c3c4c(c5c6ccccc6n2c5c31)C(=O)NC4
IC50 [3]: 45 nM

Compound: O=C1NCc2c1c1c3ccccc3sc1c1sc3ccccc3c21
IC50 [1]: > 10000 nM
IC50 [2]: > 10000 nM
Activity [7]: inactive

Compound: O=C1NC(=O)c2c1c1c3ccccc3[nH]c1c1sc3ccccc3c21
IC50 [1]: 68 nM
IC50 [2]: 58 nM

Compound: O=C1NC(=O)c2c1c1c(c3c2-c2ccccc2C3)Cc2ccccc2-1
IC50 [1]: > 300 nM
IC50 [2]: > 300 nM
Activity [7]: inactive

Compound: O=C1NC(=O)c2c1c1c3ccccc3ccc1c1[nH]c3ccccc3c21
IC50 [1]: 300 nM
IC50 [2]: 300 nM

Other lines, results leading:

IC50 [1]: 69 nM
IC50 [2]: 40 nM
IC50 [3]: 364 nM
IC50 (Protein kinase C (PKC)): 1196 nM
Inhibition [6]: 19%
Activity [7]: 152%
inhibition [8]: < 30%
inhibition [9]: < 30%
inhibition [10]: < 30%
inhibition [11]: < 30%
inhibition [12]: < 30%
inhibition [13]: < 30%
inhibition [14]: < 30%
inhibition [15]: < 30%
inhibition [16]: < 30%
Compound: O=C1NCc2c1c1c(c3[nH]c4ccccc4c23)Cc2ccccc2-1

Activity [1]: inactive
Activity [2]: inactive
Compound: O=C1NCc2c1c1c(c3[nH]c4ccccc4c23)-c2ccccc2C1

IC50 [1]: 167 nM
IC50 [2]: 87 nM
IC50 [3]: 2660 nM
IC50 (Protein kinase C (PKC)): > 1000 nM
Inhibition [6]: 22%
Activity [7]: 155%
inhibition [8]: < 30%
inhibition [9]: < 30%
inhibition [10]: < 30%
inhibition [11]: < 30%
inhibition [12]: < 30%
inhibition [13]: < 30%
inhibition [14]: < 30%
inhibition [15]: < 30%
inhibition [16]: < 30%
Compound: O=C1NCc2c3c(c4[nH]c5ccccc5c4c21)Cc1ccccc1-3

IC50 [1]: 482 nM
IC50 [2]: 157 nM
Compound: O=C1NCc2c1c1c(c3sc4ccccc4c23)Cc2ccccc2-1

IC50 [1]: 615 nM
IC50 [2]: 110 nM
Compound: O=C1NCc2c3c(c4sc5ccccc5c4c21)Cc1ccccc1-3

Activity [1]: inactive
Activity [2]: inactive
Compound: O=C1NCc2c3c(c4[nH]c5ccccc5c4c21)-c1ccccc1C3

IC50 [1]: 46 nM
IC50 [2]: 22 nM
IC50 [3]: 3450 nM
IC50 (Protein kinase C (PKC)): 205 nM
IC50 [4]: > 1000 nM
IC50 [5]: > 300 nM
Activity [7]: 171%
inhibition [8]: < 30%
inhibition [9]: < 30%
inhibition [10]: < 30%
inhibition [11]: < 30%
inhibition [12]: < 30%
inhibition [13]: < 30%
inhibition [14]: < 30%
inhibition [15]: < 30%
inhibition [16]: < 30%
IC50 [17]: 274 nM
Compound: O=C1NCc2c3c(c4[nH]c5ccccc5c4c21)CCc1ccccc1-3

IC50 [1]: > 300 nM
IC50 [2]: > 300 nM
Compound: O=C1NC(=O)c2c1c1c(c3[nH]c4ccccc4c23)Cc2ccccc2-1
